The nature of data set [1]: Circular dichroism, percentage helicity. The data set is classed as physicochemical. As to conditions: Percentage helicity derived using circular dichroism, peptide free in solution. In short, it runs like this: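 Peptides were N-terminally acetylated and C-terminally amidated, and HPLC-purified to >90% purity. Stapled variants carried an (i, i + 3) hydrocarbon linkage. Percentage helicity was derived from circular dichroism spectra.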
In general terms: CD spectra are sensitive to the conformation of chiral molecules.

In data set [2] the target is T1, Full-length human eIF4E (human, UniProt P06730 1-217). Nature of the data set: SPR.
T1 sequence (P06730 whole entry): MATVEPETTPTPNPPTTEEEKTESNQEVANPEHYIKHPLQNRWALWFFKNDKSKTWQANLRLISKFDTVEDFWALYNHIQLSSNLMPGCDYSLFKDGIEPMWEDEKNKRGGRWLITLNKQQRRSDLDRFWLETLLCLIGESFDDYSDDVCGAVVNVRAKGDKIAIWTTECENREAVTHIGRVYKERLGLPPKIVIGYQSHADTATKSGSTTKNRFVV
The target of data set [3] is T1, Full-length human eIF4E. Kind of data set: fluorescence polarisation. In general terms: Fluorescence polarisation rises when a labelled molecule tumbles more slowly, as on binding a larger partner.
Data set [4] deals with T1, Full-length human eIF4E. Nature of the data set: fluorescence polarisation. This is another data set of the same source.

Where a SMILES comes first, the peptide text is derived from it.

For the molecule `CC(=O)N[C@@H](CCCCN)C(=O)N[C@@H](CCCCN)C(=O)N[C@@H](CCCNC(=N)N)C(=O)N[C@@H](Cc1ccc(O)cc1)C(=O)N[C@@H](CO)C(=O)N[C@@H](CCCNC(=N)N)C(=O)N[C@@H](CCC(=O)O)C(=O)N[C@@H](Cc1ccccc1)C(=O)N[C@@H](CC(C)C)C(=O)N[C@@H](CC(C)C)C(=O)NCC(=O)N[C@@H](Cc1ccccc1)C(N)=O` [eIF4G^D5S] (Ac-KKRYSREFLLGF-NH2), the Helicity in data set [1] was found to be 0%.

B1: eIF4G^D5S peptide (peptide)
peptide: Ac-KKRYSREFLLGF-NH2
Usually Kd stands for a measure of binding affinity in units of concentration. Read a low Kd as higher affinity. As to B1, the values for the Kd with Full-length human eIF4E [2] and with Full-length human eIF4E [3] were 99.9 ± 6.2 nM and 195 ± 12.1 nM, respectively.

B2: FAM labeled tracer peptide (KKRYSRDFLLALQK-(FAM)) (peptide)
peptide: Ac-KKRYSRDFLLALQK(FAM)-NH2
For the molecule B2, in the data set with Full-length human eIF4E [4], the binding result is listed as “binds”.
